The source made the active and inactive calls. No cut-off for these calls is given here.
Key:
PC-3 = assay: Antiproliferative activity against human PC-3 cells assessed as reduction in cell viability after 48 hrs by MTT assay; type: functional, cell-based; conditions: PC-3, 48 h
Outline: (§1)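 Cell lines grown at 37 °C in 5% CO2: A2780, A549, HL7702 and PC3 in RPMI 1640; HT29 in McCoy's 5A; HepG2 and PANC-1 in DMEM; all media with 10% FBS and penicillin/streptomycin. Cells seeded and left overnight, then exposed to compound for 48 h. MTT (5 mg/mL solution) added for 4 h at 37 °C, formazan dissolved in DMSO, absorbance read at 570 nm. IC50 taken from viability; run in triplicate.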

HT-29 = assay: Antiproliferative activity against human HT29 cells assessed as reduction in cell viability after 48 hrs by MTT assay; type: functional, cell-based; conditions: HT-29, 48 h; outline: as §1
A2780 = assay: Antiproliferative activity against human A2780 cells assessed as reduction in cell viability after 48 hrs by MTT assay; type: functional, cell-based; conditions: A2780, 48 h; outline: as §1
PANC-1 = assay: Antiproliferative activity against human PANC1 cells assessed as reduction in cell viability after 48 hrs by MTT assay; type: functional, cell-based; conditions: PANC-1, 48 h; outline: as §1
HepG2 [1] = assay: Induction of morphological changes in human HepG2 cells assessed as accumulation of cytoplasmic vacuoles at 4 uM after 24 hrs by optical microscopic method; type: functional, cell-based
Outline: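 Cells grown at 37 °C, 5% CO2 in media with 10% FBS and penicillin/streptomycin, then treated with compound. Cytoplasmic vacuoles judged by optical microscopy. Time course at 4 μM, or 10 h exposure across increasing concentrations.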

A549 = assay: Antiproliferative activity against human A549 cells assessed as reduction in cell viability after 48 hrs by MTT assay; type: functional, cell-based; conditions: A549, 48 h; outline: as §1
L02 = assay: Antiproliferative activity against human L02 cells assessed as reduction in cell viability after 48 hrs by MTT assay; type: cell-based; conditions: L02, 48 h; outline: as §1
HepG2 [2] = assay: Antiproliferative activity against human HepG2 cells assessed as reduction in cell viability after 48 hrs by MTT assay; type: functional, cell-based; conditions: HepG2, 48 h; outline: as §1
HepG2 [3] = assay: Induction of morphological changes in human HepG2 cells assessed as accumulation of cytoplasmic vacuoles >30 uM after 24 hrs by optical microscopic method; type: functional, cell-based; conditions: dose microM >30, time 24.0 hrs
[4] = Drug uptake in human HepG2 cells mitochondria at 5 uM after 12 hrs by HPLC analysis; type: ADME; conditions: hepg2, 12 h
Outline: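 HepG2 cells given 5 μM for 12 h, then homogenized in mitochondrial extraction reagent. Spun at 600 g, 4 °C, 10 min; supernatant spun again at 11000 g, 4 °C, 10 min, and the pellet taken as mitochondria. Drug content by HPLC on a C18 column with methanol–0.1% acetic acid (80:20), detection at 265 nm. Run thrice.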

HepG2 [5] = assay: Induction of morphological changes in human HepG2 cells assessed as accumulation of cytoplasmic vacuoles at 40 uM after 24 hrs by optical microscopic method; type: functional, cell-based
HepG2 [6] = assay: Synergistic antiproliferative activity against human HepG2 cells assessed as combination index after 48 hrs in presence HN by MTT assay; type: functional
HepG2 [7] = assay: Synergistic antiproliferative activity against human HepG2 cells assessed as combination index after 48 hrs in presence BBR by MTT assay; type: functional
HepG2 [8] = assay: Synergistic antiproliferative activity against human HepG2 cells assessed as combination index at 20 to 80 uM after 48 hrs in presence of 10 to 40 uM HN by MTT assay; type: functional; conditions: dose 20-80 µM

IC50 (PC-3)	IC50 (HT-29)	IC50 (A2780)	IC50 (PANC-1)	IC50 (A549)	IC50 (HepG2 [2])	Drug uptake [4]	Compound	Activity (HepG2 [1])	IC50 (L02)	Activity (HepG2 [3])	Activity (HepG2 [5])	CI (HepG2 [6])	CI (HepG2 [7])	CI (HepG2 [8])
1.43 µM	2.39 µM	1.68 µM	2.56 µM	1.66 µM	0.92 µM		C=CCc1ccc(OCCCCCc2c3[n+](cc4c(OC)c(OC)ccc24)CCc2cc4c(cc2-3)OCO4)c(-c2ccc(OCCC)c(CC=C)c2)c1	Active	3.62 µM					
24.8 µM	35.4 µM	24.7 µM	16.4 µM	> 30 µM	29.7 µM		C=CCc1ccc(OC)c(-c2ccc(O)c(CC=C)c2)c1		35.3 µM					
29 µM	31.6 µM	31.6 µM	31.2 µM	38 µM	23.9 µM	17.8 µM	C=CCc1ccc(O)c(-c2ccc(O)c(CC=C)c2)c1 [HONOKIOL]		25.5 µM	Active				
					29.3 µM		CCCCCc1c2[n+](cc3c(OC)c(OC)ccc13)CCc1cc3c(cc1-2)OCO3.[I-]				Active	0.79		
17.9 µM	21.1 µM	14.7 µM	16.7 µM	22 µM	17.5 µM		C=CCc1ccc(O)c(-c2ccc(OC)c(CC=C)c2)c1 [METHYLHONOKIOL]		23.9 µM					
2 µM	2.54 µM	1.97 µM	2.48 µM	2.09 µM	1.27 µM		C=CCc1ccc(OCCCCCCCCc2c3[n+](cc4c(OC)c(OC)ccc24)CCc2cc4c(cc2-3)OCO4)c(-c2ccc(O)c(CC=C)c2)c1	Active	5.77 µM					
2.26 µM	> 5 µM	3.03 µM	> 5 µM	> 5 µM	3.71 µM		C=CCc1ccc(OCCCc2c3[n+](cc4c(OC)c(OC)ccc24)CCc2cc4c(cc2-3)OCO4)c(-c2ccc(O)c(CC=C)c2)c1	Active	5.21 µM					
1.12 µM	1.56 µM	1.36 µM	2.96 µM	1.71 µM	1.04 µM		C=CCc1ccc(OCCCCCc2c3[n+](cc4c(OC)c(OC)ccc24)CCc2cc4c(cc2-3)OCO4)c(-c2ccc(OC)c(CC=C)c2)c1	Active	2.97 µM					
1.22 µM	1.95 µM	1.41 µM	1.69 µM	1.25 µM	0.95 µM		C=CCc1ccc(OCCC)c(-c2ccc(OCCCCCc3c4[n+](cc5c(OC)c(OC)ccc35)CCc3cc5c(cc3-4)OCO5)c(CC=C)c2)c1	Active	3.05 µM					
0.99 µM	1.64 µM	1.17 µM	1.73 µM	1.33 µM	1.05 µM		C=CCc1ccc(OC)c(-c2ccc(OCCCCCc3c4[n+](cc5c(OC)c(OC)ccc35)CCc3cc5c(cc3-4)OCO5)c(CC=C)c2)c1	Active	3.43 µM					
1.74 µM	2.89 µM	1.52 µM	2.09 µM	1.84 µM	0.77 µM		C=CCc1ccc(O)c(-c2ccc(OCCCCCCCCc3c4[n+](cc5c(OC)c(OC)ccc35)CCc3cc5c(cc3-4)OCO5)c(CC=C)c2)c1	Active	4.82 µM					
					19.2 µM		C=CCc1ccc(O)c(-c2ccc(OCCCCC)c(CC=C)c2)c1						0.79	
1.17 µM	> 5 µM	1.56 µM	6.02 µM	3.25 µM	2.19 µM		C=CCc1ccc(O)c(-c2ccc(OCCCc3c4[n+](cc5c(OC)c(OC)ccc35)CCc3cc5c(cc3-4)OCO5)c(CC=C)c2)c1	Active	3.56 µM					
0.93 µM	5.92 µM	0.71 µM	1.73 µM	3.08 µM	0.67 µM		COc1cccc2c1C(=O)c1c(O)c3c(c(O)c1C2=O)C[C@@](O)(C(=O)CO)C[C@@H]3O[C@H]1C[C@H](N)[C@H](O)[C@H](C)O1 [DOXORUBICIN]		2.24 µM					
1.59 µM	> 5 µM	1.59 µM	3.24 µM	2.9 µM	2.32 µM		C=CCc1ccc(OCCCCCc2c3[n+](cc4c(OC)c(OC)ccc24)CCc2cc4c(cc2-3)OCO4)c(-c2ccc(O)c(CC=C)c2)c1	Active	3.04 µM					
31.7 µM	> 50 µM	> 50 µM	> 50 µM	> 50 µM	> 50 µM		COc1ccc2cc3[n+](cc2c1OC)CCc1cc2c(cc1-3)OCO2.[Cl-] [BERBERINE CHLORIDE]		> 50 µM		inactive			>1

Compound	IC50 (PC-3)	IC50 (HT-29)	IC50 (A2780)	IC50 (PANC-1)	IC50 (A549)	IC50 (HepG2 [2])	Drug uptake [4]	Activity (HepG2 [1])	IC50 (L02)	Activity (HepG2 [3])	Activity (HepG2 [5])	CI (HepG2 [6])	CI (HepG2 [7])	CI (HepG2 [8])
C=CCc1ccc(O)c(-c2ccc(OCCC)c(CC=C)c2)c1	21.1 µM	26.5 µM	14.7 µM	17.8 µM	21 µM	19.1 µM			27.8 µM					
C=CCc1ccc(OCCC)c(-c2ccc(O)c(CC=C)c2)c1	17 µM	26.4 µM	14.7 µM	15.9 µM	14.7 µM	15.5 µM			22.4 µM					
